Our source for the AUC, IC50 and inhibition values is ChEMBL document CHEMBL1921733, “III. Identification of novel CXCR3 chemokine receptor antagonists with a pyrazinyl-piperazinyl-piperidine scaffold” (Bioorg Med Chem Lett, 2011).

Data set [1] is described as follows: AUC in rat at 10 mg/kg, po after 6 hrs. The conditions noted are these: in vivo.
Data set [2] deals with T1, C-X-C chemokine receptor type 3 (Homo sapiens, UniProt P49682).
T1 sequence (P49682 whole entry): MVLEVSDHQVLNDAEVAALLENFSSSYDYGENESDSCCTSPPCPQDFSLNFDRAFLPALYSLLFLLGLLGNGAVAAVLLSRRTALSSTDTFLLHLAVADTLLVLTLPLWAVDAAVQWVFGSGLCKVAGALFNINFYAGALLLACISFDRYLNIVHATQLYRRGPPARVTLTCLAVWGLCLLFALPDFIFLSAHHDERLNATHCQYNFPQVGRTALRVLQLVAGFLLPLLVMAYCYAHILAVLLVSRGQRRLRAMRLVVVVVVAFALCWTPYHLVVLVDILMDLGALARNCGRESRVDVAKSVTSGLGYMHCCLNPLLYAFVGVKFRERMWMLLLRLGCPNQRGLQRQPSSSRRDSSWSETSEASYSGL
Nature of the data set: Displacement of [125I]CXCL10 from human CXCR3 expressed in mouse BA/F3 cells. Type of data set: cell-based, BaF3. In outline:
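Radioligand displacement of 125I-labelled human CXCL10 from recombinant Ba/F3 cells expressing human CXCR3.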

The target in a further data set is hERG (KCNH2) (Homo sapiens, UniProt Q12809). Nature of the data set: Inhibition of human ERG at 10 uM by rubidium efflux assay. In short, it runs like this:
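hERG K+ channel block measured by rubidium efflux with test compound at 10 μM, reported as % inhibition.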

Sequence of hERG (KCNH2) (Q12809 whole entry): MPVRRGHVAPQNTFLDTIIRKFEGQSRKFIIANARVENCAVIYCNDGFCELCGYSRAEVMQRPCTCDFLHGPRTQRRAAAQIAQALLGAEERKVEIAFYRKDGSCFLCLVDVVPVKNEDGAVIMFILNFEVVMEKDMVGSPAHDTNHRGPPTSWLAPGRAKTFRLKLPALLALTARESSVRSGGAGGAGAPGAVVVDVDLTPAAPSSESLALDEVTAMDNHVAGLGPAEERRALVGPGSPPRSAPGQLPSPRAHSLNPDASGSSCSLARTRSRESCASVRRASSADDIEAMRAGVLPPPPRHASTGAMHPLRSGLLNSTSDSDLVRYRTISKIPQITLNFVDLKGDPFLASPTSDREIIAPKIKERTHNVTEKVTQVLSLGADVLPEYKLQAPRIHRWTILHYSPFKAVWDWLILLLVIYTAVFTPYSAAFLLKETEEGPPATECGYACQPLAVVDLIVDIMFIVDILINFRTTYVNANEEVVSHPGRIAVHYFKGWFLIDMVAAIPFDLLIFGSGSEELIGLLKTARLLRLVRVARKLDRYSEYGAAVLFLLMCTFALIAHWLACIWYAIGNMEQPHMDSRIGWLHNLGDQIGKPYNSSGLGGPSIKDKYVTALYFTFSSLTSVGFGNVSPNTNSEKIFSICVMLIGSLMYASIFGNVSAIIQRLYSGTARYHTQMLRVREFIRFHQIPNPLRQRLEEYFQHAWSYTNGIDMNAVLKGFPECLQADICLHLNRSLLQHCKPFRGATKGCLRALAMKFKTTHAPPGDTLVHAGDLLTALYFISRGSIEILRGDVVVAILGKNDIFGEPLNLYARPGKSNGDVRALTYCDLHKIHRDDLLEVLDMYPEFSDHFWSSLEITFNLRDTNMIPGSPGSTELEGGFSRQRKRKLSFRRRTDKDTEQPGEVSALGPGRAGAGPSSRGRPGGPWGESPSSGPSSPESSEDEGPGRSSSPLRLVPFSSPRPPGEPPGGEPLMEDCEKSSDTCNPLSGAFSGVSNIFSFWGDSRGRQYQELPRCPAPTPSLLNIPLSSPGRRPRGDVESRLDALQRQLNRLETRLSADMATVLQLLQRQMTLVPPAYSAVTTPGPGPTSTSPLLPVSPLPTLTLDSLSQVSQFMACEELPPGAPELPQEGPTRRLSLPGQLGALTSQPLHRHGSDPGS

One may read the AUC as concentration integrated over time. Higher therefore signals more exposure. Regarding `CC[C@H]1CN(c2nc(N)c(C(N)=O)nc2Cl)CCN1C1CCN(Cc2ccc(Cl)cc2)CC1`, the AUC at 6 h in data set [1] was 5.1 µM·h.

Broadly, the IC50 is the concentration that gives 50% inhibition. `CC[C@H]1CN(c2nc(N)c(C(N)=O)nc2Cl)CCN1C1CCN(Cc2ccc(OC(F)(F)F)cc2)CC1`: the IC50 in data set [2] was 3.7 nM.

For the molecule `CC[C@H]1CN(c2nc(N)c(C(N)=O)nc2Cl)CCN1C1CCN(Cc2ccc(C#N)cc2)CC1`, the IC50 in data set [2] is 8.5 nM.

As for `CC[C@H]1CN(c2nc(N)c(C(N)=O)nc2Cl)CCN1C1CCN(C(CO)c2ccc(Cl)cc2)CC1` (some centres undefined), the IC50 in data set [2] came to 1.9 nM.

`CC[C@H]1CN(c2nc(N)c(C(N)=O)nc2Cl)CCN1C1CCN(C(=O)c2ccc(Cl)cc2)CC1` registered an IC50 in data set [2] of 76 nM.

`CC[C@H]1CN(c2nc(N)c(C(=O)NC)nc2Cl)CCN1C1CCN(Cc2ccc(Cl)cc2)CC1` came in with an IC50 in data set [2] of 0.3 nM.

In turn, `CC[C@H]1CN(c2nc(N)c(C(=O)NCC(F)(F)F)nc2Cl)CCN1C1CCN(Cc2ccc(Cl)cc2)CC1` had a half-inhibitory concentration (IC50) in data set [2] of 0.8 nM.

Turning to `CC[C@H]1CN(c2nc(N)c(C(=O)NCCO)nc2Cl)CCN1C1CCN(Cc2ccc(Cl)cc2)CC1`, in data set [2], the IC50 is 0.4 nM.

In data set [2], `CC[C@H]1CN(c2nc(N)c(C(=O)NCC(C)O)nc2Cl)CCN1C1CCN(Cc2ccc(Cl)cc2)CC1` (some centres undefined) had an IC50 of 0.3 nM.

In data set [2], `CC[C@H]1CN(c2nc(N)c(C(=O)NCC(C)(C)O)nc2Cl)CCN1C1CCN(Cc2ccc(Cl)cc2)CC1` returned an IC50 of 8.4 nM.

In the case of `CC[C@H]1CN(c2nc(N)c(C(=O)NCCNS(=O)(=O)C(F)(F)F)nc2Cl)CCN1C1CCN(Cc2ccc(Cl)cc2)CC1`, the IC50 in data set [2] is 0.9 nM.

In data set [2], `CC[C@H]1CN(c2nc(N)c(C(=O)NCCNS(N)(=O)=O)nc2Cl)CCN1C1CCN(Cc2ccc(Cl)cc2)CC1` displayed an IC50 of 1.9 nM.

Turning to `CC[C@H]1CN(c2nc(N)c(C(=O)NCCS(C)(=O)=O)nc2Cl)CCN1C1CCN(Cc2ccc(Cl)cc2)CC1`, the IC50 in data set [2] turned out to be 6.4 nM.

Molecule `CC[C@H]1CN(c2nc(N)c(C(=O)N[C@@H]3CCOC3=O)nc2Cl)CCN1C1CCN(Cc2ccc(Cl)cc2)CC1` registered an IC50 in data set [2] of 1.5 nM.

Usually inhibition stands for the percentage by which the read-out fell short of the control. As for `CC[C@H]1CN(c2nc(N)c(C(=O)NCCNS(N)(=O)=O)nc2Cl)CCN1C1CCN(Cc2ccc(F)c(F)c2)CC1`, in data set [2], the half-inhibitory concentration (IC50) turned out to be 9 nM. Moreover, 10 µM produced 4% inhibition on hERG (KCNH2).

Turning to `CC[C@H]1CN(c2nc(N)c(C(=O)NCCNS(C)(=O)=O)nc2Cl)CCN1C1CCN(Cc2ccc(Cl)cc2)CC1`, in data set [2], the IC50 was found to be 4.4 nM. This molecule also yielded an inhibition at 10 µM against hERG (KCNH2) of 39%.

Regarding `CC[C@H]1CN(c2nc(N)c(C(N)=O)nc2Cl)CCN1C1CCN(Cc2ccc(Cl)cc2[C@H](O)C(N)=O)CC1`, in data set [2], the IC50 came out at 4.1 nM. 10 µM produced 14% inhibition at hERG (KCNH2).

`CC[C@H]1CN(c2nc(N)c(C(=O)NCCO)nc2Cl)CCN1C1CCN(C(=O)c2ccc(Cl)nc2N)CC1` registered an AUC at 6 h in data set [1] of 5.9 µM·h. In data set [2], this molecule showed an IC50 of 3.4 nM. The molecule further showed an inhibition at 10 µM at hERG (KCNH2) of 17%.

With `CC[C@H]1CN(c2ncc(C(N)=O)nc2Cl)CCN1C1CCN(C(=O)c2ccc(Cl)nc2N)CC1`, in data set [2], the IC50 came out at 2.5 nM. The inhibition at 10 µM at hERG (KCNH2) stood at 7%.

In the case of `CC[C@H]1CN(c2ncc(C(=O)NC(C)(C)C)nc2Cl)CCN1C1CCN(C(=O)c2ccc(Cl)nc2N)CC1`, in data set [2], the IC50 was 1.5 nM. At hERG (KCNH2), this molecule registered an inhibition at 10 µM of 13%.

Consider `CC[C@H]1CN(c2ncc(C(=O)NC3CC3)nc2Cl)CCN1C1CCN(C(=O)c2ccc(Cl)nc2N)CC1`, for which, in data set [2], the IC50 is 1.2 nM. This molecule also gave an inhibition at 10 µM against hERG (KCNH2) of 19%.

Consider `CC[C@H]1CN(c2ncc(C(=O)NC(C)C)nc2Cl)CCN1C1CCN(C(=O)c2ccc(Cl)nc2N)CC1`, for which the IC50 in data set [2] stood at 0.9 nM. This molecule displayed an inhibition at 10 µM on hERG (KCNH2) of 56%.

In data set [2], `CC[C@H]1CN(c2ncc(C(=O)NCCO)nc2Cl)CCN1C1CCN(C(=O)c2ccc(Cl)nc2N)CC1` registered an IC50 of 2.9 nM. This molecule gave an inhibition at 10 µM at hERG (KCNH2) of 11%.

`CC[C@H]1CN(c2ncc(C(=O)NC[C@@H](C)O)nc2Cl)CCN1C1CCN(C(=O)c2ccc(Cl)nc2N)CC1` yielded an IC50 in data set [2] of 2.9 nM. Also, the inhibition at 10 µM at hERG (KCNH2) worked out at 17%.

The molecule `CC[C@H]1CN(c2ncc(C(N)=O)nc2C(F)(F)F)CCN1C1CCN(C(=O)c2ccc(Cl)nc2N)CC1` had an AUC at 6 h in data set [1] of 15.3 µM·h. In data set [2], this molecule yielded an IC50 of 1.9 nM. In addition, 10 µM produced 0% inhibition against hERG (KCNH2).

`CC[C@H]1CN(c2ncc(C(=O)NC)nc2C(F)(F)F)CCN1C1CCN(C(=O)c2ccc(Cl)nc2N)CC1` came in with an AUC at 6 h in data set [1] of 6.4 µM·h. Besides, in data set [2], the IC50 came to 1.5 nM. Also, testing at 10 µM against hERG (KCNH2) gave an inhibition of 0%.

In the case of `CC[C@H]1CN(c2ncc(C(=O)NC3CC3)nc2C(F)(F)F)CCN1C1CCN(C(=O)c2ccc(Cl)nc2N)CC1`, the AUC at 6 h in data set [1] was 3.6 µM·h. In data set [2], this molecule registered an IC50 of 1.8 nM. This molecule came in with an inhibition at 10 µM against hERG (KCNH2) of 53%.

On to `CC[C@H]1CN(c2ncc(C(N)=O)nc2C)CCN1C1CCN(C(=O)c2ccc(Cl)nc2N)CC1`, for which, in data set [1], the AUC at 6 h was determined as 30.2 µM·h. The IC50 in data set [2] worked out at 4 nM. This molecule also showed an inhibition at 10 µM against hERG (KCNH2) of 0%.

`CC[C@H]1CN(c2ncc(C(=O)NC)nc2C)CCN1C1CCN(C(=O)c2ccc(Cl)nc2N)CC1` displayed an AUC at 6 h in data set [1] of 12.1 µM·h. For the same molecule, the IC50 in data set [2] is 2.4 nM. Besides, the inhibition at 10 µM at hERG (KCNH2) is 5%.

In the case of `CC[C@H]1CN(c2ncc(C(=O)NC3CC3)nc2C)CCN1C1CCN(C(=O)c2ccc(Cl)nc2N)CC1`, the AUC at 6 h in data set [1] came to 22 µM·h. Further, the IC50 in data set [2] was found to be 1.9 nM. At hERG (KCNH2), testing at 10 µM gave an inhibition of 16%.

Take `CC[C@H]1CN(c2ncc(C(N)=O)nc2C)CCN1C1CCN(C(=O)c2ccc(Cl)cc2)CC1`: the IC50 in data set [2] was 18 nM. Besides, at 10 µM the inhibition against hERG (KCNH2) was 6%.

In data set [2], `CC[C@H]1CN(c2ncc(C(=O)NC)nc2C)CCN1C1CCN(C(=O)c2ccc(Cl)cc2)CC1` yielded an IC50 of 3.6 nM. Also, the inhibition at 10 µM against hERG (KCNH2) stood at 41%.

`CCNC(=O)c1cnc(N2CCN(C3CCN(C(=O)c4ccc(Cl)cc4)CC3)[C@@H](CC)C2)c(C)n1` gave an AUC at 6 h in data set [1] of 2.9 µM·h. Also, the IC50 in data set [2] worked out at 2 nM. The molecule further displayed an inhibition at 10 µM on hERG (KCNH2) of 44%.

In turn, `CC[C@H]1CN(c2ncc(C(=O)NC3CC3)nc2C)CCN1C1CCN(C(=O)c2ccc(Cl)cc2)CC1` registered an AUC at 6 h in data set [1] of 8.4 µM·h. Moreover, the IC50 in data set [2] came out at 1.1 nM. Further, at 10 µM the inhibition against hERG (KCNH2) was 74%.

Regarding `CC[C@H]1CN(c2ncc(C(N)=O)nc2C)[C@H](C)CN1C1CCN(C(=O)c2ccc(Cl)cc2)CC1`, the IC50 in data set [2] was determined as 5.4 nM. For the same molecule, at hERG (KCNH2), 10 µM produced 9% inhibition.

`CC[C@@H]1CN(C2CCN(C(=O)c3ccc(Cl)cc3)CC2)[C@@H](CC)CN1c1ncc(C(N)=O)nc1C`: the IC50 in data set [2] was 235 nM. Also, the inhibition at 10 µM at hERG (KCNH2) was 13%.

Regarding `CC[C@H]1CN(c2ncc(C(N)=O)nc2C)[C@@H](C)CN1C1CCN(C(=O)c2ccc(Cl)cc2)CC1`, in data set [2], the IC50 was greater than 1000 nM.

`CC[C@H]1CN(c2ncc(C(=O)NC)nc2C)[C@H](C)CN1C1CCN(C(=O)c2ccc(Cl)cc2)CC1`: in data set [2], the IC50 is 4.2 nM. Also, on hERG (KCNH2), the inhibition at 10 µM came out at 30%.

The molecule `CC[C@H]1CN(c2ncc(C(=O)NC3CC3)nc2C)[C@H](C)CN1C1CCN(C(=O)c2ccc(Cl)cc2)CC1` displayed an AUC at 6 h in data set [1] of 9.8 µM·h. Besides, the IC50 in data set [2] was 1.3 nM. Also, testing at 10 µM on hERG (KCNH2) gave an inhibition of 7%.

In data set [1], `CCNC(=O)c1cnc(N2CCN(C3CCN(Cc4ccc(Cl)cc4)CC3)[C@@H](CC)C2)c(Cl)c1` yielded an AUC at 6 h of 0.4 µM·h.
